Results pooled from the literature.
Protocols differ between the studies behind these lines. ≈ marks a conversion by molar mass, not a printed value.
Organism: Klebsiella pneumoniae

`Cc1ccc(S(=O)(=O)Oc2cc(C(C)C)ccc2C)cc1` has an IC50 of 279 µg/mL (≈ 918 µM) (microbial growth; broth dilution; ATCC700603).
For `NC[C@H]1O[C@H](O[C@H]2[C@H](O)[C@@H](O[C@H]3O[C@H](CO)[C@@H](O)[C@H](N)[C@H]3O)[C@H](N)C[C@@H]2N)[C@H](N)C[C@@H]1O`, the MIC was 1.3 µM (microbial growth; broth dilution; ATCC700603).
`Cc1ccc(C(C)C)cc1OS(=O)(=O)c1ccc([N+](=O)[O-])cc1` has an IC50 of 463 µg/mL (≈ 1380 µM) (microbial growth; broth dilution; ATCC700603).
With `CCOC(=O)c1c(N)csc1-c1cn(-c2ccccc2)nc1-c1ccc(C)cc1` the inhibition zone was 27 mm (microbial growth; well diffusion; 100000 µg/mL).
`CCn1cc(C(=O)O)c(=O)c2ccc(C)nc21` has an MIC of 80 µM (microbial growth; broth dilution; ATCC700603).
`O=C(O)c1cn(C2CC2)c2cc(N3CCNCC3)c(F)cc2c1=O` has an MBC of 0.5 µg/mL (microbial killing; broth dilution).
`Cc1ccc(C(C)C)cc1OS(=O)(=O)c1cccs1` has an IC50 of 163 µg/mL (≈ 551 µM) (microbial growth; broth dilution; ATCC700603).
For `Cc1c(CN(C)C(=O)/C=C/c2cnc3c(c2)CC(CCN)C(=O)N3)oc2ccccc12.Cl` (stereo not shown), the MIC was 16 µg/mL (microbial growth; broth dilution; BAA2472).
`Cc1ccc(-c2nn(-c3ccccc3)cc2C=C(C#N)C2=NC(=O)CS2)cc1` gave an inhibition zone of 21 mm (microbial growth; well diffusion; 100000 µg/mL).
`O=C(N[C@H](CO)[C@H](O)c1ccc([N+](=O)[O-])cc1)C(Cl)Cl` has an MIC of 80 µM (microbial growth; broth dilution; ATCC700603).
`CN[C@H](CC(C)C)C(=O)N[C@H]1C(=O)N[C@@H](CC(N)=O)C(=O)N[C@H]2C(=O)N[C@H]3C(=O)N[C@H](C(=O)N[C@H](C(=O)O)c4cc(O)cc(O)c4-c4cc3ccc4O)[C@H](O)c3ccc(c(Cl)c3)Oc3cc2cc(c3O[C@@H]2O[C@H](CO)[C@@H](O)[C@H](O)[C@H]2O[C@H]2C[C@](C)(N)[C@H](O)[C@H](C)O2)Oc2ccc(cc2Cl)[C@H]1O` gave an MBC of > 128 µM (microbial killing; broth dilution; ATCC43816).
For `Cc1ccc(C(C)C)cc1OCc1cn(-c2ccc(Cl)cc2)nn1`, the IC50 was 206 µg/mL (≈ 602 µM) (microbial growth; broth dilution; ATCC700603).
With `Cc1c(NN=C2SC(C(C#N)=Cc3ccc(Cl)cc3)=NC2=O)c(=O)n(-c2ccccc2)n1C` the inhibition zone was 16 mm (microbial growth; well diffusion; 100000 µg/mL).
The IC50 of `CCCCS(=O)(=O)Oc1cccc2cccnc12` is reported as 171 µg/mL (≈ 645 µM) (microbial growth; broth dilution; ATCC700603).
For `COc1cc(Cc2cnc(N)nc2N)cc(OC)c1OC`, the MIC was 20 µM (microbial growth; broth dilution; ATCC700603).
`N#CC(=Cc1ccccc1O)C1=NC(=O)C(=Cc2cn(-c3ccccc3)nc2-c2ccccc2)S1` gave an inhibition zone of 26 mm (microbial growth; well diffusion; 100000 µg/mL).
